The text below walks through data of article PMC2842456 (ACS chemical biology, 2010).

The subject of this test is wild-type clamp sensor. It counts as binding. To be noted: ligand titration with wild-type clamp sensor (Figure 2F). The essentials:
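CyPet–clamp–YPet fusion, expressed in E. coli BL21(DE3) and Ni-affinity purified, used at 140 nM unless noted. Titrated with SUMO fusions (target-peptide fusion, bare SUMO, unrelated-peptide fusion). Samples were degassed, then incubated 30 min at 25 °C in the dark. Excitation 415 nm; FRET ratio taken as 527/475 nm emission, plotted against ligand concentration.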

Turning to “GGDVHVNATYVNVKSVA [SUMO fused with an unrelated peptide]”, the “Effect on the FRET ratio of the wild-type sensor (in words)” value is reported as “no significant effect on the FRET ratio”.

B1: SUMO without an attached peptide: yeast SUMO with no attached peptide (protein, UniProt Q12306 2-98, looked up)
Ubiquitin-like protein SMT3: SDSEVNQEAKPEVKPEVKPETHINLKVSDGSSEIFFKIKKTTPLRRLMEAFAKRQGKEMDSLRFLYDGIRIQADQTPEDLDMEDNDIIEAHREQIGG
Turning to B1, the “Effect on the FRET ratio of the wild-type sensor (in words)” value is given as “no significant effect on the FRET ratio”.
